In brackets after ≈: the same amount, converted by molar mass. Activity calls are given as the source filed them. The calls are words filed in the database; no cut-off is given here.

This note sets out measurements from ChEMBL document CHEMBL3259749, “Design, synthesis and evaluation of novel 2,5,6-trisubstituted benzimidazoles targeting FtsZ as antitubercular agents” (Bioorg Med Chem, 2014).

Assay [1] relates to Mycobacterium tuberculosis. In words: Inhibition of Mycobacterium tuberculosis FtsZ polymerization assessed as 90 degrees light scattering by fluorescence system. In a few lines:
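His-tagged Mtb-FtsZ at 15 μM, Ni-resin and size-exclusion purified, preincubated with DMSO-stocked compound for up to 300 s. Buffer was 50 mM MES pH 6.5, 100 mM KCl, 5 mM MgCl2. Polymerization started with 100 μM GTP. 90° light scattering recorded at 30 °C, excitation/emission 400 nm, for up to 30 min.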

Assay [2] deals with Vero. In words: Cytotoxicity against African green monkey Vero cells […] by MTT assay. Format: cell-based. The conditions noted are these: Chlorocebus sabaeus. For orientation: Tetrazolium dyes change colour on reduction, which living cells bring about.
Assay [3] deals with Mycobacterium tuberculosis. Briefly: Antimycobacterial activity against Mycobacterium tuberculosis H37Rv assessed as growth inhibition at 1 ug/ml after 7 days incubation by Alamar Blue staining-based broth microdilution assay. Format: functional. The conditions noted are these: 168 h, read-out: GI.
Assay [4] concerns Mycobacterium tuberculosis. Briefly: Antimycobacterial activity against Mycobacterium tuberculosis H37Rv assessed as growth inhibition after 7 days incubation by Alamar Blue staining-based broth microdilution assay. Format: functional. The conditions noted are these: 168 h. In a few lines: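 Mid-log Mtb H37Rv grown in 7H9 with 10% OADC and 0.05% Tween-80, added to 2-fold serial dilutions of DMSO-stocked compound at OD600 0.005. Incubated 6 days at 37 °C, then Alamar Blue added for a further 24 h at 37 °C. Colour change read by eye; MIC99 taken in triplicate.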
(In general: Resazurin is reduced to fluorescent resorufin, in cell work by metabolically active cells.)

A short description of assay [5]: Binding affinity to Mycobacterium tuberculosis FtsZ assessed as fluorescence intensity at emission maximum 427.9 nm. The method, boiled down: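 Fluorescence of compound held at 100 μM, titrated with His-tagged Mtb-FtsZ expressed in E. coli BL21(DE3). FtsZ was Ni-resin purified and dialysed into Tris storage buffer. Run in 50 mM MES, 100 mM KCl, 5 mM MgCl2, with no GTP. Excitation 316 nm, emission 427.9 nm. Kd obtained by fitting ΔF = (ΔFmax × L)/(Kd + L).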

For assay [6], the system named is Mycobacterium tuberculosis. In words: Inhibition of Mycobacterium tuberculosis FtsZ polymerization assessed as reduction in length, density and aggregation of polymer at 40 to 80 uM by Transmission electron microscopy in presence of 25 uM GTP. The method, boiled down: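 Mtb-FtsZ at 5 μM, Ni-NTA purified, held 15 min on ice with ethanol-stocked compound in 50 mM MES pH 6.5, 5 mM MgCl2, 100 mM KCl. GTP added to 25 μM final, then 30 min at 37 °C. Sample diluted 2-fold, negatively stained with 1% uranyl acetate on carbon-coated grids, imaged at 80 kV at 23,000x and 49,000x.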

As a reminder, the IC50 is the concentration that gives 50% inhibition. A word on the MIC: it is the lowest concentration that inhibits growth of the organism. Regarding `O=C(Nc1cc2nc(C3CCCCC3)[nH]c2cc1Oc1ccc(F)cc1)c1ccc(F)cc1F`, the inhibition result in assay [1] was “Dose-dependent effect”. Moreover, in assay [2], the IC50 is more than 200 µM. The inhibition of growth at 1 µg/mL in assay [3] was found to be 44%. Moreover, in assay [4], the MIC is 12.5 µg/mL (≈ 26.9 µM).
As to `C=CCCC(=O)Nc1cc2nc(C3CCCCC3)[nH]c2cc1Sc1ccc(F)cc1`, in assay [3], the inhibition of growth at 1 µg/mL worked out at 41%.
For `C=CCCC(=O)Nc1cc2nc(C3CCCCC3)[nH]c2cc1Sc1ccccc1`, the inhibition of growth at 1 µg/mL in assay [3] came to 56%.
As for `CCCOC(=O)Nc1cc2nc(C3CCCCC3)[nH]c2cc1SCc1ccccc1`, the inhibition of growth at 1 µg/mL in assay [3] came out at 28%.
Take `CCCOC(=O)Nc1cc2nc(C3CCCCC3)[nH]c2cc1Sc1ccc(F)cc1`: the inhibition of growth at 1 µg/mL in assay [3] is 46%.
Regarding `CCN(CC)c1cc2[nH]c(C3CCCCC3)nc2cc1NC(=O)c1ccc(OC)cc1`, in assay [4], the MIC was 3.1 µg/mL (≈ 7.37 µM).
Regarding `CC(C)(C)c1ccc(C(=O)Nc2cc3nc(C4CCCCC4)[nH]c3cc2SCc2ccccc2)cc1`, the IC50 in assay [2] was more than 200 µM. In addition, the inhibition of growth at 1 µg/mL in assay [3] was found to be 52%. In addition, the MIC in assay [4] was 12.5 µg/mL (≈ 25.1 µM).
As to `CCCCSc1cc2[nH]c(C3CCCCC3)nc2cc1NC(=O)c1ccc(C)cc1`, the IC50 in assay [2] is more than 200 µM. In addition, the inhibition of growth at 1 µg/mL in assay [3] turned out to be 53%.
Molecule `C=CCCC(=O)Nc1cc2nc(C3CCCCC3)[nH]c2cc1Oc1ccc(F)cc1` showed an IC50 in assay [2] of more than 200 µM. Moreover, the inhibition of growth at 1 µg/mL in assay [3] was found to be 54%. For the same molecule, the MIC in assay [4] was found to be 12.5 µg/mL (≈ 30.7 µM).
As usually defined, the Kd is the free concentration of one partner at which half of the binding sites on the other are occupied at equilibrium, for simple one-to-one binding. As to `CCCCOC(=O)Nc1cc2nc(C3CCCCC3)[nH]c2cc1Oc1ccc(F)cc1`, the inhibition result in assay [1] was “Dose-dependent effect”. Moreover, in assay [5], the Kd was 1.32 µM. The molecule further returned an IC50 in assay [2] of 60 µM. Further, the inhibition entry in assay [6] was “Active”. Moreover, the MIC in assay [4] is 0.63 µg/mL (≈ 1.48 µM).
Take `CCCCOC(=O)Nc1cc2nc(C3CCCCC3)[nH]c2cc1N1CCCC1`: in assay [4], the MIC was found to be 0.39 µg/mL (≈ 1.01 µM).
As to `Cc1ccc(C(=O)Nc2cc3nc(C4CCCCC4)[nH]c3cc2Oc2ccc(F)cc2)cc1`, it took 26 µM to reach half-maximal inhibition in assay [2] (IC50). Further, the inhibition of growth at 1 µg/mL in assay [3] was determined as 36%. Further, in assay [4], the MIC was 1.56 µg/mL (≈ 3.52 µM).
As for `CCCCSc1cc2[nH]c(C3CCCCC3)nc2cc1NC(=O)OCCC`, the IC50 in assay [2] is 75 µM. The inhibition of growth at 1 µg/mL in assay [3] came to 38%. For the same molecule, the MIC in assay [4] turned out to be 1.25 µg/mL (≈ 3.21 µM).
Take `O=S(=O)(Nc1cc2nc(C3CCCCC3)[nH]c2cc1SCc1ccccc1)c1ccccc1`: the inhibition of growth at 1 µg/mL in assay [3] worked out at 30%.
For `CCCCSc1cc2[nH]c(C3CCCCC3)nc2cc1NS(=O)(=O)c1ccccc1`, the inhibition of growth at 1 µg/mL in assay [3] was 42%.
In assay [2], `Cc1ccc(C(=O)Nc2cc3nc(C4CCCCC4)[nH]c3cc2Sc2ccccc2)cc1` yielded an IC50 of 6.25 µM. The inhibition of growth at 1 µg/mL in assay [3] was found to be 31%. The MIC in assay [4] amounted to 6.25 µg/mL (≈ 14.2 µM).
Take `CCOc1cc2[nH]c(C3CCCCC3)nc2cc1NC(=O)c1ccc(C)cc1`: the inhibition of growth at 1 µg/mL in assay [3] worked out at 65%.
Consider `O=S(=O)(Nc1cc2nc(C3CCCCC3)[nH]c2cc1Sc1ccc(F)cc1)c1ccccc1`, for which, in assay [3], the inhibition of growth at 1 µg/mL amounted to 30%.
In the case of `C=CCCC(=O)Nc1cc2nc(C3CCCCC3)[nH]c2cc1OCCCC`, the inhibition of growth at 1 µg/mL in assay [3] worked out at 28%.
In the case of `CCCCSc1cc2[nH]c(C3CCCCC3)nc2cc1NC(=O)CCc1ccccc1`, in assay [3], the inhibition of growth at 1 µg/mL came out at 33%.
The molecule `CCCCSc1cc2[nH]c(C3CCCCC3)nc2cc1NC(=O)c1ccc(F)cc1F` showed an IC50 in assay [2] of more than 200 µM. In addition, the inhibition of growth at 1 µg/mL in assay [3] stood at 51%. In addition, in assay [4], the MIC was 1.25 µg/mL (≈ 2.82 µM).
Consider `C=CCCC(=O)Nc1cc2nc(C3CCCCC3)[nH]c2cc1SCc1ccccc1`, for which the inhibition of growth at 1 µg/mL in assay [3] is 64%.
Regarding `CCCCSc1cc2[nH]c(C3CCCCC3)nc2cc1NC(=O)c1ccc(C(C)(C)C)cc1`, the inhibition of growth at 1 µg/mL in assay [3] is 45%.
`CC(C)(C)c1ccc(C(=O)Nc2cc3nc(C4CCCCC4)[nH]c3cc2Sc2ccccc2)cc1`: the inhibition of growth at 1 µg/mL in assay [3] was 42%.
`C=CCCC(=O)Nc1cc2nc(C3CCCCC3)[nH]c2cc1SCCCC`: in assay [3], the inhibition of growth at 1 µg/mL was determined as 52%.
Molecule `COc1ccc(C(=O)Nc2cc3nc(C4CCCCC4)[nH]c3cc2Oc2ccc(F)cc2)cc1` returned a half-inhibitory concentration (IC50) in assay [2] of 40 µM. For the same molecule, the MIC in assay [4] came to 3.13 µg/mL (≈ 6.81 µM).
On to `CCCCOC(=O)Nc1cc2nc(C3CCCCC3)[nH]c2cc1N(CC)CC`, for which, in assay [4], the MIC amounted to 0.78 µg/mL (≈ 2.02 µM).
